From ChEMBL document CHEMBL4152207, “Discovery of potent and selective BRD4 inhibitors capable of blocking TLR3-induced acute airway inflammation” (Eur J Med Chem, 2018)
Activity calls are given as the source filed them. No cut-off for these calls is given here.

Legend:
Mus musculus [1] = assay: Anti-inflammatory activity in poly(I:C)-induced airway inflammation C57BL/6 mouse model assessed as reduction in mISG54 expression in lung at 10 mg/kg, ip administered 1 day prior to poly(I:C) stimulation and redosed on day 2 followed by poly(I:C) stimulation; assay type: functional, organism-based
Procedure, shortened: (§1)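 Male C57BL/6J mice, 12 weeks old, were given 10 mg/kg i.p. one day before stimulation. The next day they got a second dose, immediately followed by intranasal poly(I:C) (300 μg in 50 μL PBS) or PBS alone. Compound was taken up in DMSO and diluted in 10% hydroxypropyl β-cyclodextrin in PBS. Mice were euthanized one day later and lung tissue was collected for cytokine expression.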

Mus musculus [2] = assay: Anti-inflammatory activity in poly(I:C)-induced airway inflammation C57BL/6 mouse model assessed as reduction in mIL6 expression in lung at 10 mg/kg, ip administered 1 day prior to poly(I:C) stimulation and redosed on day 2 followed by poly(I:C) stimulation; assay type: functional, organism-based; procedure, shortened: as §1
[3] = biological target: Endothelin-1 receptor (Homo sapiens) (UniProt P25101); assay: Displacement of [125I]endothelin-1 from human recombinant endothelin ETA receptor at 10 uM after 120 mins by scintillation counting analysis relative to control
Sequence of Endothelin-1 receptor (Homo sapiens) (P25101 whole entry): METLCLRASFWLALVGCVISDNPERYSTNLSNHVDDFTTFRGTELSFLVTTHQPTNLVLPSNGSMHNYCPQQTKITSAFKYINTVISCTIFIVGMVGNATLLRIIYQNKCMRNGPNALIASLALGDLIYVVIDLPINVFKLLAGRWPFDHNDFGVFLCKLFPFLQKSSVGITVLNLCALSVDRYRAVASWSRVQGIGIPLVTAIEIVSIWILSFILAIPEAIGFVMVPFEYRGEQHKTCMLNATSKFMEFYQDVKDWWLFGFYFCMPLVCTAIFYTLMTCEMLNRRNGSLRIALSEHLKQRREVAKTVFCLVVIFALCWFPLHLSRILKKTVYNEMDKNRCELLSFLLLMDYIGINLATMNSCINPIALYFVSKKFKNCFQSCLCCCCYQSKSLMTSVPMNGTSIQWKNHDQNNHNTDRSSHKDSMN

[4] = biological target: Cav1.2 (L-type calcium channel) (Rattus norvegicus, UniProt P22002); assay: Displacement of [3H]nitrendipine from rat Cav1.2 (L-type) at 10 uM after 90 mins by scintillation counting analysis relative to control; conditions: probe [3H]nitrendipine, read-out: Activity
Sequence of Cav1.2 (L-type calcium channel) (P22002 whole entry): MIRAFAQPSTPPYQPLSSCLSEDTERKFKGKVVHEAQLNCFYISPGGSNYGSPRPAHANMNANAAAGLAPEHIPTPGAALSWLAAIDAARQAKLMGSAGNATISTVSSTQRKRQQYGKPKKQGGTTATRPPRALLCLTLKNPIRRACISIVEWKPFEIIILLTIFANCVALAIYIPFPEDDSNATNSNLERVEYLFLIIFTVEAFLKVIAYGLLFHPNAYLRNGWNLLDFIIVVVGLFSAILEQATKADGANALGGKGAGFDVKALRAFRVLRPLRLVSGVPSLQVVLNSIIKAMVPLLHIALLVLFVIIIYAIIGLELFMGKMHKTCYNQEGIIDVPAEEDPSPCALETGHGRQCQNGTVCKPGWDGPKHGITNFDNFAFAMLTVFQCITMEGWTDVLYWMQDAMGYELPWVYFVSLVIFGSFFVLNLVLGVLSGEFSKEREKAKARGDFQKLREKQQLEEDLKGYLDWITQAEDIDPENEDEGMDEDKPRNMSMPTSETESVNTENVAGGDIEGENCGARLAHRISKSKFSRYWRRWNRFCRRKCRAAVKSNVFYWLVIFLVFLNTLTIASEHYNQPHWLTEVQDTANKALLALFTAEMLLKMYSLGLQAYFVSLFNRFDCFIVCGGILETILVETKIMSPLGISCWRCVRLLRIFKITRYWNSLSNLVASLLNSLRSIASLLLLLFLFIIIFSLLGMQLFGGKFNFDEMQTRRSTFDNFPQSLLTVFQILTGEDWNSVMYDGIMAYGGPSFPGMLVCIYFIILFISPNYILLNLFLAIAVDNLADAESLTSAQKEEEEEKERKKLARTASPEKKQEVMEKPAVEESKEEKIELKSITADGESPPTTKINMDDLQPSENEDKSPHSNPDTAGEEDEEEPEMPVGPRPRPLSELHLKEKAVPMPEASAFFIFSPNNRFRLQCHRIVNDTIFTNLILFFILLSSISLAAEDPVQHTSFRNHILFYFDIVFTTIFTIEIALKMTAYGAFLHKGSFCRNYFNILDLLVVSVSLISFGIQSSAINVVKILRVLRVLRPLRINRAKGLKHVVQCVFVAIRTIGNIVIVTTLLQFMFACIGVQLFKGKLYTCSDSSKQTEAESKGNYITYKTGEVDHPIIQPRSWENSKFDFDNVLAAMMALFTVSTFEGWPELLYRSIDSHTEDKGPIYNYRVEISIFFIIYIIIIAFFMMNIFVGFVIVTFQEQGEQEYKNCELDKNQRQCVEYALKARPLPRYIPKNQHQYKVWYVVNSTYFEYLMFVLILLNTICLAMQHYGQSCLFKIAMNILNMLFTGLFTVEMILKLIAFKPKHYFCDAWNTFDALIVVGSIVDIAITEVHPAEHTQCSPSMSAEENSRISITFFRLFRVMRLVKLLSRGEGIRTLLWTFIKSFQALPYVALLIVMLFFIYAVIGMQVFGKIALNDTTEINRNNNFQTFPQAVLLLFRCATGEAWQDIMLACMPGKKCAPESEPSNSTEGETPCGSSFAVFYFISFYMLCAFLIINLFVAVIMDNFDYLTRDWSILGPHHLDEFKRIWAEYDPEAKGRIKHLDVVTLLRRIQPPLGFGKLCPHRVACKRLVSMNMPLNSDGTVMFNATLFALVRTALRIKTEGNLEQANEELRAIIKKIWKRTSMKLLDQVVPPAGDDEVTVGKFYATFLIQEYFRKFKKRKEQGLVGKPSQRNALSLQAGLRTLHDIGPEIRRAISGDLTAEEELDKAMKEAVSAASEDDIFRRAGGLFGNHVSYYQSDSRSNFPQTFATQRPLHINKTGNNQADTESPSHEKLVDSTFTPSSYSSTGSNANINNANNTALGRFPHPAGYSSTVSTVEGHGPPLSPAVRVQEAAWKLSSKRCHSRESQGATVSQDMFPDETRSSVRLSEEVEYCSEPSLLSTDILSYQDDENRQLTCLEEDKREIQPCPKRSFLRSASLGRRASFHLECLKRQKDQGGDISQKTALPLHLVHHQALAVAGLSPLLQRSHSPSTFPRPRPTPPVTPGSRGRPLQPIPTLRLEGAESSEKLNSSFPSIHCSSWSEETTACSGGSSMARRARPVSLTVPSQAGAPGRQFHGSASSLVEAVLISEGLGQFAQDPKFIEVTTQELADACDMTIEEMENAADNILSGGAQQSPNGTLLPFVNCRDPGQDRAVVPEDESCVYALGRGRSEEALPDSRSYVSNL

With Cc1cc(/N=N/c2ccc(S(=O)(=O)NC3CCCC3)cc2)c(N)cc1O the Activity (Mus musculus [1]) was “Active”, the Activity (Mus musculus [2]) was “Active” and the Activity [3] was -4.3%. For the same molecule, the inhibition at […], 10 µM [4] was 42%.
